Measured values: ChEMBL document CHEMBL1133754, “Synthesis and antiviral evaluation of halogenated beta-D- and -L-erythrofuranosylbenzimidazoles” (J Med Chem, 2000)

Key:
[1] = Compound was tested for antiviral activity against Towne strain of HCMV in a yield reduction assay using HFF cells; type: functional; conditions: Homo sapiens
How it was run: (§1)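 HCMV Towne yield reduction in HFF cells, MOI 0.5; progeny titred by end-point dilution and plaque enumeration; IC50 from linear regression of percent inhibition against log drug concentration.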

HFF [2] = experiment: Compound was tested for antiviral activity against AD169 strain of HCMV in a plaque reduction assay using HFF cells; type: functional, cell-based; conditions: Homo sapiens
[3] = (§2) Compound was tested for inhibition of KB cell growth in quadruplicate assay; type: functional, cell-based; conditions: Homo sapiens
How it was run: (§3)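 KB cell proliferation over two control population doublings; crystal violet staining with spectrophotometric quantification of eluted dye; quadruplicate assays; IC50 by linear regression of percent inhibition vs log concentration.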

Human betaherpesvirus 5 [4] = experiment: Compound was tested for antiviral activity against HCMV in DNA hybridization assay; type: functional, organism-based
How it was run: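 HCMV replication measured by DNA hybridization; IC50 from linear regression of percent inhibition against log drug concentration.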

HFF [5] = experiment: Compound was tested for antiviral activity against Towne strain of HCMV in a plaque reduction assay using HFF cells; type: functional, cell-based; conditions: Homo sapiens
Human betaherpesvirus 5 [6] = experiment: Compound was tested for antiviral activity against HCMV in viral cytopathic effect (CPE) assay; type: functional, organism-based
How it was run: (§4)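 HCMV viral cytopathic effect scored microscopically as visible virus effects on cells; IC50 derived by linear regression of percent inhibition vs log drug concentration.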

Human alphaherpesvirus 1 = experiment: Compound was tested for antiviral activity against HSV-1 assayed by ELISA in quadruplicate wells; type: functional, organism-based
How it was run: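 HSV-1 replication measured by ELISA in quadruplicate wells; IC50 from linear regression of percent inhibition against log drug concentration.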

HFF [7] = experiment: Compound was tested for visual cytotoxicity on HFF cells unaffected by HCMV at the time of plaque enumeration; type: functional, cell-based; conditions: Homo sapiens
How it was run: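 Stationary HFF cells not affected by virus in plaque assay plates inspected microscopically for cytotoxicity at time of plaque enumeration; IC50 by regression of percent inhibition vs log concentration.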

HFF [8] = experiment: Compound was tested for antiviral activity against wild-type Towne virus of HCMV in plaque reduction assay using HFF cells; type: functional, cell-based; conditions: Homo sapiens
HFF [9] = experiment: Compound was tested for antiviral activity against wild-type Towne virus of HCMV in yield reduction assay using HFF cells; type: functional, cell-based; conditions: Homo sapiens; how it was run: as §1
HFF [10] = experiment: Compound was tested for antiviral activity against 2916 strain of HCMV in plaque reduction assay using HFF cells; type: functional, cell-based; conditions: Homo sapiens
KB = experiment: as §2; type: functional, cell-based; conditions: Homo sapiens; how it was run: as §3
HFF [11] = experiment: Compound was tested for antiviral activity against C-4 Towne virus of HCMV in yield reduction assay using HFF cells; type: functional, cell-based; conditions: Homo sapiens
HFF [12] = experiment: Compound was tested for antiviral activity against wild-type AD169 virus of HCMV in plaque reduction assay using HFF cells; type: functional, cell-based; conditions: Homo sapiens
HFF [13] = experiment: Compound was tested for antiviral activity against C-4 Towne virus of HCMV in plaque reduction assay using HFF cells; type: functional, cell-based; conditions: Homo sapiens
[14] = Compound was tested for inhibition of MOLT 4 cells.; type: functional, cell-based, Homo sapiens
How it was run: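 Cytotoxicity in MOLT 4 cells (human T-cell lymphocytic leukemia line). IC50 from linear regression of percent inhibition against log drug concentration; >100 µM means IC50 was not reached at the highest concentration tested.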

Human betaherpesvirus 5 [15] = experiment: Compound was tested for antiviral activity against HCMV in viral cytopathic effect(CPE) assay; type: functional, organism-based; how it was run: as §4
HFF [16] = experiment: (§5) Compound was tested for antiviral activity against wild-type Towne strain of HCMV in yield reduction assay using HFF cells; type: functional; conditions: Homo sapiens; how it was run: as §1
HFF [17] = experiment: (§6) Compound was tested for antiviral activity against C-4 Towne strain of HCMV in yield reduction assay using HFF cells; type: functional; conditions: Homo sapiens
HFF [18] = experiment: Compound was tested for antiviral activity against 2916 type AD169 virus of HCMV in plaque reduction assay using HFF cells; type: functional, cell-based; conditions: Homo sapiens
HFF [19] = experiment: (§7) Compound was tested for antiviral activity against 2916 AD169 strain of HCMV in yield reduction assay using HFF cells; type: functional, cell-based; conditions: Homo sapiens
HFF [20] = experiment: Compound was tested for antiviral activity against AD169 strain of HCMV in a plaque assay using HFF cells; type: functional, cell-based; conditions: Homo sapiens
HFF [21] = experiment: (§8) Compound was tested for antiviral activity against wild-type AD169 strain of HCMV in yield reduction assay using HFF cells; type: functional, cell-based; conditions: Homo sapiens
HFF [22] = experiment: as §6; type: functional, cell-based; conditions: Homo sapiens
HFF [23] = experiment: as §7; type: functional; conditions: Homo sapiens
HFF [24] = experiment: as §5; type: functional, cell-based; conditions: Homo sapiens; how it was run: as §1
HFF [25] = experiment: as §8; type: functional; conditions: Homo sapiens

Row | SMILES | IC90 [1] [µM] | IC50 [3] [µM] | IC50 (Human betaherpesvirus 5 [4]) [µM] | IC50 (HFF [5]) [µM] | IC50 (Human betaherpesvirus 5 [6]) [µM] | IC50 (Human alphaherpesvirus 1) [µM] | IC50 (HFF [7]) [µM] | IC50 (KB) [µM] | IC50 [14] [µM] | also measured
1 | CC(=O)OC1[C@@H](OC(C)=O)CO[C@H]1n1c(Br)nc2cc(Cl)c(Cl)cc21 (stereo partly drawn) | 0.05 | 60 | 0.21 | 0.22 | 0.05 | > 100 | 59 |  |  | IC50 (HFF [2]): 0.05 µM
2 | CC(=O)OC1[C@@H](OC(C)=O)CO[C@H]1n1c(Cl)nc2cc(Cl)c(Cl)cc21 (stereo partly drawn) | 0.1 | 45 | 0.33 | 0.25 | 0.1 | > 100 | 41 |  |  | 
3 | OC[C@H]1O[C@@H](n2c(Br)nc3cc(Cl)c(Cl)cc32)[C@H](O)[C@@H]1O | 0.2 |  | 0.52 | 0.7 | 0.3 | 130 | 118 | > 100 |  | IC50 (HFF [8]): 1.7 µM; IC50 (HFF [9]): 0.3 µM; IC50 (HFF [10]): 0.41 µM; IC90 (HFF [11]): 8 µM; IC50 (HFF [12]): 0.34 µM; IC50 (HFF [13]): 31 µM
4 | OC[C@H]1O[C@@H](n2c(Cl)nc3cc(Cl)c(Cl)cc32)[C@H](O)[C@@H]1O | 1.3 | 210 |  | 2.8 |  |  |  |  |  | 
5 | O[C@@H]1COC(n2c(Cl)nc3cc(Cl)c(Cl)cc32)[C@@H]1O (stereo partly drawn) | 0.12 | 60 | 0.1 | 0.24 | 0.1 | > 100 | 32 |  |  | 
6 | CC(C)Nc1nc2cc(Cl)c(Cl)cc2n1C1OC[C@H](O)[C@@H]1O (stereo partly drawn) |  |  | 0.8 |  | 2.3 |  |  |  | 15 | 
7 | CC(C)Nc1nc2c(Br)c(Cl)c(Cl)cc2n1C1OC[C@@H](O)[C@H]1O (stereo partly drawn) |  |  | 0.16 |  | 1 |  |  |  | 13 | 
8 | O[C@@H]1COC(n2c(Cc3ccccc3S)nc3cc(Cl)c(Cl)cc32)[C@@H]1O (stereo partly drawn) |  |  | > 10 | 32 | > 10 | 65 | 32 | 60 |  | 
9 | CC(C)Nc1nc2cc(Cl)c(Cl)cc2n1C1OC[C@@H](O)[C@H]1O (stereo partly drawn) | 5 |  | 0.42 | 7.9 |  | > 100 | > 100 | > 100 | 84 | IC50 (Human betaherpesvirus 5 [15]): 0.8 µM; IC50 (HFF [2]): 1.8 µM; IC90 (HFF [16]): 6.9 µM; IC90 (HFF [17]): 8.5 µM
10 | O[C@@H]1COC(n2c(NC3CC3)nc3cc(Cl)c(Cl)cc32)[C@@H]1O (stereo partly drawn) | 6.8 | > 100 | 0.26 | 19 | 0.6 | > 100 | > 100 |  | 132 | IC90 (HFF [16]): 10 µM; IC90 (HFF [17]): 5 µM
11 | O[C@@H]1C(n2c(NC3CC3)nc3cc(Cl)c(Cl)cc32)OC[C@@H]1O (stereo partly drawn) |  |  | 2 |  | 2.3 |  |  |  | 43 | 
12 | O[C@@H]1COC(n2c(Br)nc3cc(Cl)c(Cl)cc32)[C@@H]1O (stereo partly drawn) | 0.06 |  | 0.23 | 0.24 | 0.05 | 50 | 32 | 50 | 47 | IC50 (HFF [8]): 0.23 µM; IC50 (HFF [2]): 0.04 µM; IC50 (HFF [18]): 0.03 µM; IC50 (HFF [12]): 0.03 µM; IC50 (HFF [13]): 12 µM
13 | CC(C)Nc1nc2c(Cl)c(Cl)c(Cl)cc2n1C1OC[C@H](O)[C@@H]1O (stereo partly drawn) |  |  | 0.15 |  | 0.8 |  |  |  |  | 
14 | CC(C)Nc1nc2cc(Cl)c(Cl)cc2n1C1O[C@@H](CO)[C@H](O)[C@@H]1O (stereo partly drawn) | 0.6 | 65 | 0.1 |  |  | > 100 | > 100 |  |  | IC90 (HFF [16]): 0.59 µM; IC50 (HFF [19]): > 100 µM; IC50 (HFF [20]): 0.45 µM; IC90 (HFF [17]): 0.7 µM; IC50 (HFF [21]): 0.33 µM
15 | Nc1nc2c(ncn2COC(CO)CO)c(=O)[nH]1 [GANCICLOVIR] | 1.6 |  | 0.88 |  |  |  | > 100 | > 100 |  | IC50 (Human betaherpesvirus 5 [15]): 2 µM; IC90 (HFF [22]): 4.1 µM; IC90 (HFF [23]): 3.6 µM; IC50 (HFF [24]): 4.5 µM; IC90 (HFF [25]): 3.3 µM
